pIC50: −log10 of the molar value. The source made the active and inactive calls. The calls are words filed in the database; no cut-off is given here.
Key:
[1] = target: Poly [ADP-ribose] polymerase 2 (Homo sapiens, UniProt Q9UGN5); experiment: Inhibition of human recombinant N-terminal GST-tagged PARP-2 expressed in Baculovirus infected Sf9 cells assessed as reduction in NAD+-dependent ADP ribosylation using histone mixture (H2A and H2B) as substrate in presence of activated DNA incubated for 30 mins by chemiluminescence assay
SK-OV-3 [2] = experiment: Induction of ROS generation in human SKOV3 cells assessed as fold increase in ROS level at 5 uM incubated for 48 hrs by DCFH-DA staining based flow cytometry relative to control; assay type: functional
SK-OV-3 [3] = experiment: Antitumor activity against human SKOV3 cells xenografted in Balb/c nude mouse assessed as reduction in Ki67 expression in tumor at 25 to 50 mg/kg, po for 21 days by immunohistochemistry analysis; assay type: functional, organism-based; details: dose 25-50 mg/kg, time 21.0 day
Method in brief: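 SK-OV-3 xenografts in female BALB/c nude mice were dosed orally at 25 or 50 mg/kg in 0.5% CMC-Na for 21 days. Tumours were then snap-frozen in liquid nitrogen or fixed in 10% neutral-buffered formalin. Analysis used western blotting, H&E and immunohistochemistry on paraffin sections (Ki67, γ-H2AX).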

[4] = Oral bioavailability in Sprague-Dawley rat at 10 mg/kg by LC/MS/MS analysis; assay type: ADME, organism-based; details: in vivo
Method in brief: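 Male Sprague-Dawley rats, 4 per group, dosed once orally at 10 mg/kg or intravenously at 2 mg/kg. Blood taken from the saphenous vein for plasma. Drug levels measured by LC-MS-MS, with parameters derived by noncompartmental analysis.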

[5] = target: Poly [ADP-ribose] polymerase 1 (Homo sapiens, UniProt P09874); experiment: Inhibition of PARP-1 in human SKOV3 cells assessed as intracellular poly-ADP ribose level at 2.5 to 10 uM incubated for 48 hrs by Western blot analysis; assay type: cell-based; details: SK-OV-3, dose 2.5-10 µM
Method in brief: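 SK-OV-3 cells were grown in McCOY's 5A, seeded in 6-well plates and treated for 48 h. Lysate proteins were separated by 8-15 % SDS-PAGE and transferred to PVDF membranes. Membranes were blocked in 5 % nonfat milk, probed with primary antibody overnight at 4 °C and with HRP secondary antibody for 1 h at room temperature, then detected by enhanced chemiluminescence. Images are representative of 3 independent experiments.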

Chain of Poly [ADP-ribose] polymerase 2 (Q9UGN5 whole entry): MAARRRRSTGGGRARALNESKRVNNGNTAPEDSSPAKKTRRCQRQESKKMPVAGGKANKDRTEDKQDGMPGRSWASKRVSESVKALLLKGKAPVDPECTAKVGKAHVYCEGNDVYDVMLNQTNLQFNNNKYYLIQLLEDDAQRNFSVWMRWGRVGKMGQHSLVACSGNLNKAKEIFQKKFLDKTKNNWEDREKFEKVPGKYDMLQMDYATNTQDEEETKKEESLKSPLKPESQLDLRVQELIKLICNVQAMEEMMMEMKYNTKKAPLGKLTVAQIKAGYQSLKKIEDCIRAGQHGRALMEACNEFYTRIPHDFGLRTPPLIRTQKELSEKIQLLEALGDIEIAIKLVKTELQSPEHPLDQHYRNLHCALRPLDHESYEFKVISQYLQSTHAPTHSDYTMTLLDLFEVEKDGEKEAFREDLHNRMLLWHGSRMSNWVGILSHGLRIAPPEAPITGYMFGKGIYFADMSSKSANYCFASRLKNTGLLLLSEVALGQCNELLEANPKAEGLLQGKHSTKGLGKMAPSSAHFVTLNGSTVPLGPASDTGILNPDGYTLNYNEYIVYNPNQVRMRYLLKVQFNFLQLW
Chain of Poly [ADP-ribose] polymerase 1 (P09874 whole entry): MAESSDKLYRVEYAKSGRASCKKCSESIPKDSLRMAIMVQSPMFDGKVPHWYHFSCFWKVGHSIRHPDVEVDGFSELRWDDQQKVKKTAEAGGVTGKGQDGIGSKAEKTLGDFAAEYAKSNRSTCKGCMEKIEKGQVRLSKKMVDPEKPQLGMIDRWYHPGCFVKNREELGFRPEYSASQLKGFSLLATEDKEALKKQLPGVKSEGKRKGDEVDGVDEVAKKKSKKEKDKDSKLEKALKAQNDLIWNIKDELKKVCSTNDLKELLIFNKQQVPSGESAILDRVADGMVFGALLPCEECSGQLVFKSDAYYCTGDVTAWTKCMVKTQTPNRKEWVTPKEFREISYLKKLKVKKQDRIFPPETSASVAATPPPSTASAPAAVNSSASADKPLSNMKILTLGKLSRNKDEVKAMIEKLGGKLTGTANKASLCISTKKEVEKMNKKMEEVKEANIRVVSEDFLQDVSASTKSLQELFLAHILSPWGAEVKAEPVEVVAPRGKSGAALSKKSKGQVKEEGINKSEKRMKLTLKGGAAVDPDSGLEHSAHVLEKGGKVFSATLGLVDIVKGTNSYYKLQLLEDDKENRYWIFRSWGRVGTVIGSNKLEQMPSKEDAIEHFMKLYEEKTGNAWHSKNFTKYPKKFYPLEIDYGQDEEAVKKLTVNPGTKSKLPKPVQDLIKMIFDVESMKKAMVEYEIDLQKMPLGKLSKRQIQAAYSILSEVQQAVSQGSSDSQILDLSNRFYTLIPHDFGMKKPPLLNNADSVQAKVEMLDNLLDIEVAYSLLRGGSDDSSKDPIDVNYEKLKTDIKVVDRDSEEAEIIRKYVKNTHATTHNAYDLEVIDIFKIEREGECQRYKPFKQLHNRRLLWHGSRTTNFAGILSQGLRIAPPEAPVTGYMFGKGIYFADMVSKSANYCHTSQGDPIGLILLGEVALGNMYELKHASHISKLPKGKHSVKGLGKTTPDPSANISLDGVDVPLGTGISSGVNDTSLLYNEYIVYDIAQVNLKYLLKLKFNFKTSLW

COc1cc(/C=N/NC(N)=S)c(Br)c(Br)c1OC
pIC50 [1]: < 6.00
fold change (FC) (SK-OV-3 [2]): 2.51
Activity (SK-OV-3 [3]): Active
F [4]: 47.3%
inhibition [5]: Active
